From ChEMBL document CHEMBL2311433, “Inhibition of protein glycation by urea and thiourea derivatives of glycine/proline conjugated benzisoxazole analogue - synthesis and structure-activity studies” (Eur J Med Chem, 2013) come the findings set out here.

For one test, the target named is Albumin (Bos taurus, UniProt P02769). Briefly: Inhibition of glycation of bovine serum albumin assessed as advanced glycated end product measured after 7 days by spectrofluorimeter in presence of glucose anhydrous.
Albumin, sequence (P02769 whole entry): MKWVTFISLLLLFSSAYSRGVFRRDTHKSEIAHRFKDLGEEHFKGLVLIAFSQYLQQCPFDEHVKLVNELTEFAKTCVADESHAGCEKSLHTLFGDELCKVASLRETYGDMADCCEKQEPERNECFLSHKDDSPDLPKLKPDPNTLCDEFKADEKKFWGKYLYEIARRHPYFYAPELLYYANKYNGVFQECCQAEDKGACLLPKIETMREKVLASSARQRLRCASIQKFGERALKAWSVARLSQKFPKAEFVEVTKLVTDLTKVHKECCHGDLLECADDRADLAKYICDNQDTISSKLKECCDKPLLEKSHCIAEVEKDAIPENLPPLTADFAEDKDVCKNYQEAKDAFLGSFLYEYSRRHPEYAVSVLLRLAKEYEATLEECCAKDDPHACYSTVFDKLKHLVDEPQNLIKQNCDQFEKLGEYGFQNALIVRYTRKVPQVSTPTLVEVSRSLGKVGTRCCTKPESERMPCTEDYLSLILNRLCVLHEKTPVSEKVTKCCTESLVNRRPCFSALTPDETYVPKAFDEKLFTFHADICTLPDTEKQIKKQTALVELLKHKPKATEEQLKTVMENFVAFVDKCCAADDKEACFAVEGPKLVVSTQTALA
Conditions: not given; call rule not given here
In short, it runs like this: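 BSA (10 mg/mL) incubated with anhydrous glucose (50 mg/mL) in 67 mM sodium phosphate buffer, pH 7.4, containing 3 mM sodium azide; compounds dissolved in DMSO. Incubation 37 °C for 7 days. Then 100% trichloroacetic acid added and the mixture centrifuged at 15,000 rpm, 4 min, 4 °C. A PBS, pH 10, was also prepared.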
As for `CC(C)(C)OC(=O)NCC(=O)N1CCC(c2noc3cc(F)ccc23)CC1`, the IC50 result is on record as “Not Active”. On the same count and under the same terms, then `O=C(CNC(=S)Nc1cccc(Cl)c1)N1CCC(c2noc3cc(F)ccc23)CC1`, with “Not Active”; and `O=C(CNC(=S)Nc1ccc(Cl)cc1)N1CCC(c2noc3cc(F)ccc23)CC1`, with “Not Active”; and `CC(C)(C)OC(=O)N1CCCC1C(=O)N1CCC(c2noc3cc(F)ccc23)CC1` (stereo not given), with “Not Active”.

Staying with this test, now noted: read-out: IC50.
For the molecule `O=C(NCC(=O)N1CCC(c2noc3cc(F)ccc23)CC1)Nc1ccccc1F`, the IC50 was found to be 55.5 µM.

As for `O=C(C1CCCN1C(=O)Nc1ccc(F)cc1)N1CCC(c2noc3cc(F)ccc23)CC1` (stereo not given), the IC50 turned out to be 76.1 µM. Same read-out and setting: then `O=C(C1CCCN1C(=O)Nc1ccc(Br)cc1)N1CCC(c2noc3cc(F)ccc23)CC1` (stereo not given), with 6.8 µM.

Consider `O=C(C1CCCN1C(=O)Nc1ccccc1)N1CCC(c2noc3cc(F)ccc23)CC1` (stereo not given), for which the IC50 amounted to 340 µM.

As to `O=C(C1CCCN1C(=S)Nc1ccc(Cl)cc1)N1CCC(c2noc3cc(F)ccc23)CC1` (stereo not given), the IC50 amounted to 59.4 µM. Same read-out and setting: then `O=C(NCC(=O)N1CCC(c2noc3cc(F)ccc23)CC1)Nc1cccc(F)c1`, with 100 µM. As for `COc1cccc(NC(=O)NCC(=O)N2CCC(c3noc4cc(F)ccc34)CC2)c1`, the IC50 was 21.1 µM.

In the case of `COc1ccc(NC(=S)N2CCCC2C(=O)N2CCC(c3noc4cc(F)ccc34)CC2)cc1` (stereo not given), the IC50 was determined as 3.9 µM. On the same count and under the same terms, under `O=C(NCC(=O)N1CCC(c2noc3cc(F)ccc23)CC1)Nc1cccc(Br)c1` stands 9.3 µM; under `O=C(C1CCCN1C(=S)Nc1cccc(Br)c1)N1CCC(c2noc3cc(F)ccc23)CC1` (stereo not given), 4.7 µM; under `COc1ccc(NC(=O)NCC(=O)N2CCC(c3noc4cc(F)ccc34)CC2)cc1`, 19.5 µM. The same measure, in the same setting: under `O=C(NCC(=O)N1CCC(c2noc3cc(F)ccc23)CC1)Nc1ccc(Br)cc1` stands 8.5 µM. For `O=C(CNC(=S)Nc1ccccc1F)N1CCC(c2noc3cc(F)ccc23)CC1`, the IC50 is 9.1 µM. The same measure, in the same setting: under `COc1ccccc1NC(=S)NCC(=O)N1CCC(c2noc3cc(F)ccc23)CC1` stands 4.1 µM; under `O=C(CNC(=S)Nc1cccc(Br)c1)N1CCC(c2noc3cc(F)ccc23)CC1`, 4.9 µM; under `COc1ccccc1NC(=O)N1CCCC1C(=O)N1CCC(c2noc3cc(F)ccc23)CC1` (stereo not given), 30.6 µM. The same measure, in the same setting: then `O=C(C1CCCN1C(=S)Nc1cccc(Cl)c1)N1CCC(c2noc3cc(F)ccc23)CC1` (stereo not given), with 126 µM. The same measure, in the same setting: then `O=C(CNC(=S)Nc1ccccc1Br)N1CCC(c2noc3cc(F)ccc23)CC1`, with 6.3 µM.

Turning to `COc1ccccc1NC(=O)NCC(=O)N1CCC(c2noc3cc(F)ccc23)CC1`, the IC50 turned out to be 20.2 µM. As to `O=C(CNC(=S)Nc1ccccc1)N1CCC(c2noc3cc(F)ccc23)CC1`, the IC50 was determined as 380 µM.

As to `O=C(NCC(=O)N1CCC(c2noc3cc(F)ccc23)CC1)Nc1cccc(Cl)c1`, the IC50 worked out at 144 µM.

Consider `O=C(C1CCCN1C(=S)Nc1ccc(F)cc1)N1CCC(c2noc3cc(F)ccc23)CC1` (stereo not given), for which the 50% inhibitory concentration (IC50) was 70.9 µM. Same read-out and setting: then `O=C(C1CCCN1C(=S)Nc1ccccc1)N1CCC(c2noc3cc(F)ccc23)CC1` (stereo not given), with 295 µM; and `O=C(C1CCCN1C(=O)Nc1cccc(Br)c1)N1CCC(c2noc3cc(F)ccc23)CC1` (stereo not given), with 6.9 µM. Same read-out and setting: then `O=C(C1CCCN1C(=O)Nc1cccc(Cl)c1)N1CCC(c2noc3cc(F)ccc23)CC1` (stereo not given), with 145 µM; and `COc1cccc(NC(=S)N2CCCC2C(=O)N2CCC(c3noc4cc(F)ccc34)CC2)c1` (stereo not given), with 20.5 µM.

With `O=C(C1CCCN1C(=O)Nc1ccccc1F)N1CCC(c2noc3cc(F)ccc23)CC1` (stereo not given), the IC50 was 54.8 µM. On the same count and under the same terms, then `O=C(NCC(=O)N1CCC(c2noc3cc(F)ccc23)CC1)Nc1ccc(F)cc1`, with 75.8 µM. The same measure, in the same setting: then `O=C(C1CCCN1C(=O)Nc1cccc(F)c1)N1CCC(c2noc3cc(F)ccc23)CC1` (stereo not given), with 117 µM; and `O=C(C1CCCN1C(=S)Nc1ccccc1F)N1CCC(c2noc3cc(F)ccc23)CC1` (stereo not given), with 7.8 µM; and `C[C@@H]1O[C@@H](OC[C@H]2O[C@@H](Oc3c(-c4ccc(O)c(O)c4)oc4cc(O)cc(O)c4c3=O)[C@H](O)[C@@H](O)[C@@H]2O)[C@H](O)[C@H](O)[C@H]1O` [RUTIN], with 41.9 µM. On the same count and under the same terms, under `COc1cccc(NC(=S)NCC(=O)N2CCC(c3noc4cc(F)ccc34)CC2)c1` stands 15.3 µM; under `O=C(NCC(=O)N1CCC(c2noc3cc(F)ccc23)CC1)Nc1ccc(Cl)cc1`, 83.9 µM; under `O=C(C1CCCN1C(=S)Nc1ccccc1Br)N1CCC(c2noc3cc(F)ccc23)CC1` (stereo not given), 7.8 µM.

Turning to `COc1ccc(NC(=S)NCC(=O)N2CCC(c3noc4cc(F)ccc34)CC2)cc1`, the IC50 was found to be 3.6 µM. On the same count and under the same terms, then `COc1ccc(NC(=O)N2CCCC2C(=O)N2CCC(c3noc4cc(F)ccc34)CC2)cc1` (stereo not given), with 22.1 µM. Take `COc1cccc(NC(=O)N2CCCC2C(=O)N2CCC(c3noc4cc(F)ccc34)CC2)c1` (stereo not given): the IC50 was 33.4 µM. On the same count and under the same terms, under `O=C(CNC(=S)Nc1ccc(F)cc1)N1CCC(c2noc3cc(F)ccc23)CC1` stands 70.3 µM; under `O=C(NCC(=O)N1CCC(c2noc3cc(F)ccc23)CC1)Nc1ccccc1`, 390 µM; under `COc1ccccc1NC(=S)N1CCCC1C(=O)N1CCC(c2noc3cc(F)ccc23)CC1` (stereo not given), 5.2 µM.

Turning to `O=C(C1CCCN1C(=O)Nc1ccc(Cl)cc1)N1CCC(c2noc3cc(F)ccc23)CC1` (stereo not given), the IC50 turned out to be 60.3 µM.

The IC50 is the concentration needed to halve the response being measured.
